Test results as given in ChEMBL document CHEMBL5360562 (Eur J Med Chem, 2023).
Converted amounts (≈) assume the structure as drawn.

Assays:
[1] = Antiproliferative against human HepG2 cells assessed as reduction in cell viability incubated for 24 hrs by XTT assay; type: toxicity, cell-based
Acinetobacter baumannii [2] = experiment: Potentiation of Clarithromycin antibacterial activity against Acinetobacter baumannii AB5075 assessed as fold reduction in clarithromycin MIC at 5 uM incubated for 16 hrs by broth microdilution method; type: functional
Procedure, shortened: (§1)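 Checkerboard-style potentiation by broth microdilution. 6 h day cultures in CAMHB diluted to 5×10^5 CFU/mL. Adjuvant added from 10 mM DMSO stock at fixed concentration throughout. […] Controls: antibiotic alone, adjuvant alone, media only. Incubated stationary at 37 °C for 16 h. MIC is lowest concentration with no visible growth; fold reduction taken against the antibiotic-alone lane.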

[3] = Stability of compound in human plasma assessed as parent compound remaining measured at 4 hrs; type: ADME, cell-free
Procedure, shortened: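 Compound at 20 μM final in human plasma (from 10 mM DMSO stock), 37 °C; aliquots at 0, 30, 60, 120, 240 min quenched in internal standard in 1:1 ACN/MeOH, centrifuged, supernatant analysed by UPLC-MRM. Peak-area ratio to internal standard expressed as % parent remaining relative to 0 min; half-life calculated.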

Acinetobacter baumannii [4] = experiment: Potentiation of Clarithromycin antibacterial activity against Acinetobacter baumannii AB5075 assessed as clarithromycin MIC at 5 uM incubated for 16 hrs by broth microdilution method; type: functional
[5] = Metabolic stability in human liver microsomes assessed as parent compound remaining in presence of NADPH measured at 1 hr by UV-UPLC analysis; type: ADME, Microsome
Acinetobacter baumannii [6] = experiment: Antibacterial activity against Acinetobacter baumannii AB5075 assessed as reduction in bacterial growth incubated for 16 hrs by broth microdilution method; type: functional
Acinetobacter baumannii [7] = experiment: Potentiation of Clarithromycin antibacterial activity against Acinetobacter baumannii AB5075 assessed as fold reduction in clarithromycin MIC at 30 uM incubated for 16 hrs by broth microdilution method; type: functional; procedure, shortened: as §1
[8] = Therapeutic index, ratio of IC50 for antiproliferative against human HepG2 cells assessed as reduction in cell viability to MIC for potentiation of Clarithromycin antibacterial activity against Acinetobacter baumannii […] assessed as clarithromycin MIC; type: toxicity, cell-based; conditions: read-out: TI
Acinetobacter baumannii [9] = experiment: Potentiation of Clarithromycin antibacterial activity against Acinetobacter baumannii AB5075 assessed as clarithromycin MIC at 30 uM incubated for 16 hrs by broth microdilution method; type: functional
Acinetobacter baumannii [10] = experiment: Potentiation of Clarithromycin antibacterial activity against Acinetobacter baumannii AB5075 assessed as fold reduction in clarithromycin MIC at 7.5 uM incubated for 16 hrs by broth microdilution method; type: functional; procedure, shortened: as §1
Acinetobacter baumannii [11] = experiment: Potentiation of Clarithromycin antibacterial activity against Acinetobacter baumannii AB5075 assessed as clarithromycin MIC at 7.5 uM incubated for 16 hrs by broth microdilution method; type: functional
Acinetobacter baumannii [12] = experiment: Potentiation of Clarithromycin antibacterial activity against Acinetobacter baumannii AB5075 assessed as clarithromycin MIC at 2.5 uM incubated for 16 hrs by broth microdilution method; type: functional
Acinetobacter baumannii [13] = experiment: Potentiation of Clarithromycin antibacterial activity against Acinetobacter baumannii AB5075 assessed as reduction in clarithromycin MIC at 20 uM incubated for 16 hrs by broth microdilution method; type: functional; conditions: for MIC: Acinetobacter baumannii, AB5075
Acinetobacter baumannii [14] = experiment: Potentiation of Clarithromycin antibacterial activity against Acinetobacter baumannii AB5075 assessed as fold reduction in clarithromycin MIC at 10 uM incubated for 16 hrs by broth microdilution method; type: functional; procedure, shortened: as §1
Acinetobacter baumannii [15] = experiment: Potentiation of Clarithromycin antibacterial activity against Acinetobacter baumannii AB5075 assessed as clarithromycin MIC at 10 uM incubated for 16 hrs by broth microdilution method; type: functional
Acinetobacter baumannii [16] = experiment: Potentiation of rifampicin antibacterial activity against Acinetobacter baumannii AB5075 assessed as rifampicin MIC at 10 uM incubated for 16 hrs by broth microdilution method; type: functional
Acinetobacter baumannii [17] = experiment: Potentiation of rifampicin antibacterial activity against Acinetobacter baumannii AB5075 assessed as rifampicin MIC at 30 uM incubated for 16 hrs by broth microdilution method; type: functional
Acinetobacter baumannii [18] = experiment: Potentiation of Azithromycin antibacterial activity against Acinetobacter baumannii AB5075 assessed as azithromycin MIC at 10 uM incubated for 16 hrs by broth microdilution method; type: functional
Acinetobacter baumannii [19] = experiment: Potentiation of erythromycin antibacterial activity against Acinetobacter baumannii AB5075 assessed as erythromycin MIC at 30 uM incubated for 16 hrs by broth microdilution method; type: functional
Acinetobacter baumannii [20] = experiment: Potentiation of Azithromycin antibacterial activity against Acinetobacter baumannii AB5075 assessed as azithromycin MIC at 30 uM incubated for 16 hrs by broth microdilution method; type: functional
Acinetobacter baumannii [21] = experiment: Potentiation of Azithromycin antibacterial activity against Acinetobacter baumannii AB5075 assessed as azithromycin MIC at 20 uM incubated for 16 hrs by broth microdilution method; type: functional
Acinetobacter baumannii [22] = experiment: Potentiation of erythromycin antibacterial activity against Acinetobacter baumannii AB5075 assessed as erythromycin MIC at 10 uM incubated for 16 hrs by broth microdilution method; type: functional
Acinetobacter baumannii [23] = experiment: Potentiation of erythromycin antibacterial activity against Acinetobacter baumannii AB5075 assessed as erythromycin MIC at 20 uM incubated for 16 hrs by broth microdilution method; type: functional
Acinetobacter baumannii [24] = experiment: Potentiation of rifampicin antibacterial activity against Acinetobacter baumannii AB5075 assessed as rifampicin MIC at 20 uM incubated for 16 hrs by broth microdilution method; type: functional
Acinetobacter baumannii [25] = experiment: Potentiation of rifampicin antibacterial activity against Acinetobacter baumannii AB5075 assessed as rifampicin MIC at 7.5 uM incubated for 16 hrs by broth microdilution method; type: functional
Procedure, shortened: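 A. baumannii AB5075 6 h day cultures in CAMHB subcultured to 5×10^5 CFU/mL; adjuvant added from 10 mM DMSO stock at fixed concentration, then rifampicin (DMSO) twofold serially diluted in adjuvant-containing broth. Antibiotic-alone and adjuvant-alone control lanes.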

Nc1nc(-c2ccc(NC(=O)c3ccc(Cl)c(Cl)c3)cc2F)c[nH]1
IC50 at 24 h [1]: 6.8 µg/mL (≈ 18.6 µM)
fold change (FC) (Acinetobacter baumannii [2]): 4
Stability [3]: > 95%
MIC (Acinetobacter baumannii [4]): 8 µg/mL
Stability [5]: 57%
MIC (Acinetobacter baumannii [6]): > 200 µM
fold change (FC) (Acinetobacter baumannii [7]): 64
selectivity ratio [8]: 2.3
MIC (Acinetobacter baumannii [9]): 0.5 µg/mL
fold change (FC) (Acinetobacter baumannii [10]): 32
MIC (Acinetobacter baumannii [11]): 1 µg/mL

Cl.Cl.Nc1nc(-c2cc(F)cc(NC(=O)Nc3ccc(-c4c[nH]c(N)n4)c(F)c3)c2)c[nH]1
MIC (Acinetobacter baumannii [12]): 32 µg/mL
MIC (Acinetobacter baumannii [4]): 1 µg/mL
fold change (FC) (Acinetobacter baumannii [13]): 256
MIC (Acinetobacter baumannii [13]): 0.125 µg/mL
MIC (Acinetobacter baumannii [6]): > 200 µM
fold change (FC) (Acinetobacter baumannii [7]): >=512
MIC (Acinetobacter baumannii [9]): ≤ 0.062 µg/mL
fold change (FC) (Acinetobacter baumannii [10]): 128
MIC (Acinetobacter baumannii [11]): 0.25 µg/mL

Cl.Cl.Nc1nc(-c2ccc(F)c(NC(=O)Nc3cc(-c4c[nH]c(N)n4)ccc3F)c2)c[nH]1
MIC (Acinetobacter baumannii [6]): > 200 µM
fold change (FC) (Acinetobacter baumannii [7]): 1
MIC (Acinetobacter baumannii [9]): 32 µg/mL

Cl.Cl.Nc1nc(-c2ccc(F)c(NC(=O)Nc3ccc(-c4c[nH]c(N)n4)c(F)c3)c2)c[nH]1
MIC (Acinetobacter baumannii [6]): > 200 µM
fold change (FC) (Acinetobacter baumannii [7]): 4
MIC (Acinetobacter baumannii [9]): 8 µg/mL

Cl.Cl.Nc1nc(-c2cccc(NC(=O)Nc3cc(F)cc(-c4c[nH]c(N)n4)c3)c2)c[nH]1
fold change (FC) (Acinetobacter baumannii [2]): 2
MIC (Acinetobacter baumannii [4]): 16 µg/mL
fold change (FC) (Acinetobacter baumannii [13]): >=512
MIC (Acinetobacter baumannii [13]): ≤ 0.062 µg/mL
fold change (FC) (Acinetobacter baumannii [14]): 64
MIC (Acinetobacter baumannii [6]): > 200 µM
fold change (FC) (Acinetobacter baumannii [7]): >=512
MIC (Acinetobacter baumannii [9]): ≤ 0.062 µg/mL
MIC (Acinetobacter baumannii [15]): 0.5 µg/mL
fold change (FC) (Acinetobacter baumannii [10]): 32
MIC (Acinetobacter baumannii [11]): 1 µg/mL

COc1cc(-c2c[nH]c(N)n2)ccc1NC(=O)Nc1ccc(-c2c[nH]c(N)n2)cc1OC.Cl.Cl
MIC (Acinetobacter baumannii [6]): 200 µM
fold change (FC) (Acinetobacter baumannii [7]): 4
MIC (Acinetobacter baumannii [9]): 8 µg/mL

Cl.Cl.Nc1nc(-c2ccc(NC(=O)Nc3ccc(-c4c[nH]c(N)n4)c(F)c3)cc2)c[nH]1
fold change (FC) (Acinetobacter baumannii [13]): 64
MIC (Acinetobacter baumannii [13]): 0.5 µg/mL
fold change (FC) (Acinetobacter baumannii [14]): 32
MIC (Acinetobacter baumannii [6]): > 200 µM
fold change (FC) (Acinetobacter baumannii [7]): >=512
MIC (Acinetobacter baumannii [9]): ≤ 0.062 µg/mL
MIC (Acinetobacter baumannii [15]): 1 µg/mL
fold change (FC) (Acinetobacter baumannii [10]): 16
MIC (Acinetobacter baumannii [11]): 2 µg/mL

Nc1nc(-c2cccc(NC(=O)Nc3cccc(-c4c[nH]c(N)n4)c3)c2)c[nH]1
IC50 at 24 h [1]: 380 µg/mL (≈ 1010 µM)
fold change (FC) (Acinetobacter baumannii [2]): 8
Stability [3]: 88%
MIC (Acinetobacter baumannii [16]): 0.125 µg/mL
MIC (Acinetobacter baumannii [17]): 0.003 µg/mL
MIC (Acinetobacter baumannii [4]): 4 µg/mL
MIC (Acinetobacter baumannii [18]): 4 µg/mL
MIC (Acinetobacter baumannii [19]): 0.25 µg/mL
Stability [5]: 93%
fold change (FC) (Acinetobacter baumannii [14]): 64
MIC (Acinetobacter baumannii [20]): 0.5 µg/mL
MIC (Acinetobacter baumannii [6]): 200 µM (≈ 74.9 µg/mL)
MIC (Acinetobacter baumannii [21]): 0.5 µg/mL
MIC (Acinetobacter baumannii [22]): 4 µg/mL
fold change (FC) (Acinetobacter baumannii [7]): >=512
MIC (Acinetobacter baumannii [23]): 0.5 µg/mL
selectivity ratio [8]: 113
MIC (Acinetobacter baumannii [9]): ≤ 0.062 µg/mL
MIC (Acinetobacter baumannii [24]): 0.015 µg/mL
MIC (Acinetobacter baumannii [15]): 0.5 µg/mL
MIC (Acinetobacter baumannii [25]): 1 µg/mL
fold change (FC) (Acinetobacter baumannii [10]): 32
MIC (Acinetobacter baumannii [11]): 1 µg/mL
